Results taken from ChEMBL document CHEMBL5303300, “EUbOPEN Chemogenomics Library - Multiplex” (2023).
Several values for one entry are separate records, joined by “and”; a condition that tells them apart may be missing. Equal entries are not always repeated.

Legend:
Format in all cases: toxicity, cell-based
[1] = test system: Fibroblast; assay: Multiplex assay against human fibroblast; conditions: number of replicates 2
Outline: (§1)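 Compound was added to live cells that had been stained at seeding with Hoechst33342, BioTracker Green Microtubule Cytoskeleton Dye, MitoTracker Red and Annexin V Alexa Fluor 680, and imaging followed on a CQ1 microscope at 37°C and 5% CO2. CellPathfinder machine-learning gating divided cells into Hoechst high-intensity objects or normal cells, normal cells into healthy, pyknosed or fragmented nuclei, and pyknosed cells into mitotic or apoptotic. Tubulin, mitochondrial-mass and membrane-permeability phenotypes are per cents of healthy-nucleus cells.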

[2] = test system: U2OS; assay: Multiplex assay against U2OS; conditions: human, number of replicates 2; outline: as §1
[3] = test system: HEK-293T; assay: Multiplex assay against HEK293T; conditions: human, number of replicates 2; outline: as §1
[4] = 12 h, 1 µM, compound concentration 1 uM
[5] = 12 h, 10 µM, compound concentration 10 uM
[6] = 24 h, 1 µM, compound concentration 1 uM
[7] = 24 h, 10 µM, compound concentration 10 uM
[8] = 48 h, 1 µM, compound concentration 1 uM
[9] = 48 h, 10 µM, compound concentration 10 uM

## CS(=O)(=O)c1ccc(C(=O)Nc2cccc(COc3ccc(Br)cc3CNCCO)c2)c(Cl)c1.O=CO
[1]; [4]
  Population Apoptotic (%): 37% and 48%
  Population Hoechst High Intensity Objects (%): 0%
  Population Mitotic Cells (%): 62% and 51%
  Total Cell Count: 153 and 242
[1]; [5]
  Population Apoptotic (%): 58% and 47%
  Population Hoechst High Intensity Objects (%): 0%
  Population Mitotic Cells (%): 41% and 52%
  Population Pyknosed Nuclei (%): 28%
  Total Cell Count: 238 and 244
[1]; [6]
  Population Apoptotic (%): 70% and 59%
  Population Hoechst High Intensity Objects (%): 0%
  Population Mitotic Cells (%): 30% and 40%
  Population Pyknosed Nuclei (%): 20% and 18%
  Total Cell Count: 148 and 236
[1]; [7]
  Population Apoptotic (%): 80% and 67%
  Population Hoechst High Intensity Objects (%): 2% and 0%
  Population Mitotic Cells (%): 20% and 32%
  Population Pyknosed Nuclei (%): 28%
  Total Cell Count: 232 and 267
[1]; [8]
  Population Apoptotic (%): 80% and 74%
  Population Hoechst High Intensity Objects (%): 0%
  Population Mitotic Cells (%): 19% and 25%
  Population Pyknosed Nuclei (%): 16% and 15%
  Total Cell Count: 153 and 246
[1]; [9]
  Population Apoptotic (%): 85% and 77%
  Population Hoechst High Intensity Objects (%): 2% and 0%
  Population Mitotic Cells (%): 22%
  Total Cell Count: 247 and 259
[2]; [4]
  Population Apoptotic (%): 50% and 66%
  Population Healthy Nuclei (%): 74% and 84%
  Population Mitotic Cells (%): 50% and 33%
[2]; [5]
  Population Apoptotic (%): 66% and 50%
  Population Healthy Nuclei (%): 73%
  Population Mitotic Cells (%): 33% and 50%
[2]; [6]
  Population Apoptotic (%): 75% and 87%
  Population Healthy Nuclei (%): 79% and 82%
  Population Mitotic Cells (%): 25% and 12%
  Population Pyknosed Nuclei (%): 15%
[2]; [7]
  Population Apoptotic (%): 66% and 74%
  Population Healthy Nuclei (%): 59% and 66%
  Population Mitotic Cells (%): 33% and 25%
  Population Pyknosed Nuclei (%): 34% and 27%
[2]; [8]
  Population Apoptotic (%): 83%
  Population Healthy Nuclei (%): 83% and 88%
  Population Mitotic Cells (%): 36% and 16%
  Population Pyknosed Nuclei (%): 9%
[2]; [9]
  Population Apoptotic (%): 91% and 85%
  Population Healthy Nuclei (%): 46% and 62%
  Population Mitotic Cells (%): 8%
  Population Pyknosed Nuclei (%): 45% and 27%
[3]; [4]
  Population Apoptotic (%): 64% and 58%
  Population Healthy Nuclei (%): 78% and 83%
  Population Mitotic Cells (%): 35% and 41%
  Total Cell Count: 423 and 657
[3]; [5]
  Population Apoptotic (%): 66%
  Population Healthy Nuclei (%): 81% and 80%
  Population Mitotic Cells (%): 33%
  Total Cell Count: 566 and 616
[3]; [6]
  Population Apoptotic (%): 42% and 53%
  Population Healthy Nuclei (%): 83% and 80%
  Population Mitotic Cells (%): 57% and 46%
  Total Cell Count: 974 and 659
[3]; [7]
  Population Apoptotic (%): 65% and 72%
  Population Healthy Nuclei (%): 78% and 75%
  Population Mitotic Cells (%): 34% and 28%
  Total Cell Count: 498 and 611
[3]; [8]
  Population Apoptotic (%): 36% and 25%
  Population Healthy Nuclei (%): 82% and 85%
  Population Mitotic Cells (%): 63% and 75%
  Total Cell Count: 1468 and 2063
[3]; [9]
  Population Apoptotic (%): 82%
  Population Healthy Nuclei (%): 77% and 78%
  Population Mitotic Cells (%): 36% and 17%
  Total Cell Count: 828 and 933
